These results are taken from ChEMBL document CHEMBL1121925, “Isoxicam and related 4-hydroxy-N-isoxazolyl-2H-1,2-benzothiazine-3-carboxamide 1,1-dioxides. Potent nonsteroidal antiinflammatory agents” (1982).

Assay [1] has as its system Rattus norvegicus. Put plainly: Antiinflammatory activity was assessed in carrageenan-induced rat paw edema(CIRPE) test after po administration; Inactive at 100 mg/kg. It counts as functional, organism-based. Further details: dose 100 mg/kg. An outline of the steps:
(§1)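 Male Charles-River rats, groups of 8–10; compound given orally as aqueous suspension, then 1 h later 0.05 mL of 1% carrageenin in 0.9% saline injected into plantar left hind paw. Injected and uninjected paw volumes measured 3 h later by mercury displacement to the lateral malleolus mark; difference compared statistically between treated and control groups at oral screening dose.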

The subject of assay [2] is Rattus norvegicus. Put plainly: Antiinflammatory activity was assessed in carrageenan-induced rat paw edema(CIRPE) test after po administration. Format: functional. Particulars: read-out: MED. An outline of the steps: as §1
(In the carrageenan paw model, swelling and tenderness develop within hours.)

Assay [3] deals with Rattus norvegicus. Put plainly: Antiinflammatory activity was assessed in prophylactic adjuvant induced polyarthritis(AIP) test after po administration. Particulars: for minimal effective dose: Rattus norvegicus, po, read-out: MED. Format: functional. The procedure, abridged: (§2)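 Male Charles-River-Lewis rats (150 ± 10 g), groups of 10. Day 1: heat-killed Mycobacterium butyricum in light mineral oil (250 μg/0.05 mL) injected into left hind paw. Dosing on days 1–20; sacrifice day 21, hind paw weights recorded; change taken as difference between day 1 and day 21.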

Assay [4] deals with Rattus norvegicus. Briefly: Antiinflammatory activity was assessed in therapeutic adjuvant induced polyarthritis(AIP) test after po administration. Particulars: read-out: MED. Format: functional. The procedure, abridged:
(§3)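 Male Charles-River-Lewis rats (150 ± 10 g) injected day 1 in left hind paw with heat-killed Mycobacterium butyricum in mineral oil (250 μg/0.05 mL). Day 14, only responders (lesions in both hind paws) randomized into groups of 10, treated days 14–27, sacrificed day 28; hind paw weight change from day 14 to day 28.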

Assay [5] relates to Rattus norvegicus. Briefly: Antiinflammatory activity was assessed in prophylactic adjuvant induced polyarthritis(AIP) test after po administration. Format: functional. The conditions noted are these: read-out: MED. The procedure, abridged: as §2
Assay [6] has as its system Rattus norvegicus. Put plainly: Antiinflammatory activity was assessed in therapeutic adjuvant induced polyarthritis(AIP) test after po administration. It counts as functional. The conditions noted are these: read-out: MED. The procedure, abridged:
as §3

Activity calls are given as the source filed them. The rule behind the calls is not given here.

For the molecule `Cc1cc(NC(=O)CNS(=O)(=O)c2ccccc2C(=O)O)no1`, the MED entry in assay [1] was “inactive”.
Regarding `Cc1cc(NC(=O)CC(=O)c2ccccc2S(=O)(=O)N(C)C)no1`, the MED result in assay [1] is “inactive”.
As to `CC(=O)Oc1ccccc1C(=O)O` [ASPIRIN], in assay [2], the minimal effective dose turned out to be 100 mg/kg.
In the case of `CCCCC1C(=O)N(c2ccccc2)N(c2ccccc2)C1=O` [PHENYLBUTAZONE], in assay [3], the MED amounted to 1.56 mg/kg and the minimal effective dose came to 1.56 mg/kg. Further, the minimal effective dose in assay [2] was 37.5 mg/kg.
Take `Cc1cc(NC(=O)C2=C(O)c3ccccc3S(=O)(=O)N2C)no1` [ISOXICAM]: the minimal effective dose in assay [4] turned out to be 1.56 mg/kg; in assay [3] it was 1.56 mg/kg; in assay [2], 12.5 mg/kg.
`COc1ccc2c(c1)c(CC(=O)O)c(C)n2C(=O)c1ccc(Cl)cc1` [INDOMETHACIN]: the minimal effective dose turned out to be 0.37 mg/kg in assay [2], 0.39 mg/kg in assay [5] and 0.39 mg/kg in assay [6].
In the case of `CC(=O)Cc1noc(C2=C(O)c3ccccc3S(=O)(=O)N2C)n1`, the MED entry in assay [1] was “inactive”.
For `CC(=O)Cc1noc(C2=C(O)c3ccccc3S(=O)(=O)N2)n1`, the MED entry in assay [1] was “inactive”.
